Measured values taken from ChEMBL document CHEMBL4680257, “Discovery of novel NF-кB inhibitor based on scaffold hopping: 1,4,5,6,7,8-hexahydropyrido[4,3-d]pyrimidine” (Eur J Med Chem, 2020).
Active and inactive are the calls of the source. The calls are words filed in the database; no cut-off is given here.

Tests used:
SMMC-7721 [1] = assay: Cytotoxicity against human SMMC-7721 cells assessed as reduction in cell viability incubated for 24 hrs by MTT assay; format: functional, cell-based; settings: SMMC-7721, 24 h
Summary of the method: (§1)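 Cells kept at 37 °C in 5% CO₂. HepG2 grown in DMEM with 10% serum; HHL-5, LO2 and SMMC-7721 in 1640 medium with 10% serum. Seeded, grown 24 h, then exposed 24 h to 10, 5, 2.5, 1.25, 0.625 and 0.3125 µg/mL. MTT (5 mg/mL) added for 4 h at 37 °C; formazan dissolved in DMSO, OD read at 570 nm. IC50 averaged from three replicates.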

L02 = assay: Cytotoxicity against human L02 cells assessed as reduction in cell viability incubated for 24 hrs by MTT assay; format: cell-based; settings: L02, 24 h; summary of the method: as §1
RAW264.7 [2] = assay: Cytotoxicity against mouse RAW264.7 cells assessed as reduction in cell viability at 5 uM incubated for 24 hrs by MTT assay; format: cell-based; settings: raw264.7, 24 h
HepG2 [3] = assay: Induction of apoptosis in human HepG2 cells assessed as viable cells at 4 uM incubated for 24 hrs by annexin V-FITC and PI staining based flow cytometry analysis (reference value: 94.2 %); format: functional; settings: read-out: Activity
Summary of the method: (§2)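 Cells seeded at 2×10^5 per well and treated 24 h with 1.0, 2.0 or 4.0 µM, or DMSO. Harvested, washed twice in cold PBS, resuspended at 1×10^5 cells/mL in buffer. Stained with Annexin V-FITC plus propidium iodide for 15 min at room temperature in the dark, then analysed by flow cytometry.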

HepG2 [4] = assay: Induction of apoptosis in human HepG2 cells assessed as late apoptotic cells at 4 uM incubated for 24 hrs by annexin V-FITC and PI staining based flow cytometry analysis (reference value: 4.8 %); format: functional; summary of the method: as §2
HepG2 [5] = assay: Induction of apoptosis in human HepG2 cells assessed as necrotic cells at 4 uM incubated for 24 hrs by annexin V-FITC and PI staining based flow cytometry analysis (reference value: 0.8 %); format: functional; summary of the method: as §2
SMMC-7721 [6] = assay: Induction of apoptosis in human SMMC-7721 cells assessed as viable cells at 1 uM incubated for 24 hrs by annexin V-FITC and PI staining based flow cytometry analysis (reference value: 93.3 %); format: functional; settings: read-out: Activity; summary of the method: as §2
SMMC-7721 [7] = assay: Induction of apoptosis in human SMMC-7721 cells assessed as early apoptotic cells at 1 uM incubated for 24 hrs by annexin V-FITC and PI staining based flow cytometry analysis (reference value: 0.3 %); format: functional; summary of the method: as §2
SMMC-7721 [8] = assay: Induction of apoptosis in human SMMC-7721 cells assessed as necrotic cells at 1 uM incubated for 24 hrs by annexin V-FITC and PI staining based flow cytometry analysis (reference value: 1 %); format: functional; summary of the method: as §2
SMMC-7721 [9] = assay: Induction of apoptosis in human SMMC-7721 cells assessed as late apoptotic cells at 4 uM incubated for 24 hrs by annexin V-FITC and PI staining based flow cytometry analysis (reference value: 5.4 %); format: functional; summary of the method: as §2
SMMC-7721 [10] = assay: Induction of apoptosis in human SMMC-7721 cells assessed as necrotic cells at 4 uM incubated for 24 hrs by annexin V-FITC and PI staining based flow cytometry analysis (reference value: 1 %); format: functional; summary of the method: as §2
SMMC-7721 [11] = assay: Induction of apoptosis in human SMMC-7721 cells incubated for 24 hrs by annexin V-FITC and PI staining based flow cytometry analysis; format: functional, cell-based; settings: dose 1-4 µM; summary of the method: as §2
HepG2 [12] = assay: Induction of apoptosis in human HepG2 cells assessed as increase in Bax expression incubated for 24 hrs by Western blot analysis; format: functional, cell-based; settings: dose 1-4 µM
Summary of the method: (§3)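 HepG2 exposed to 1.0, 2.0 or 4.0 µM for 24 h. Lysates separated by electrophoresis and blotted onto nitrocellulose. Probed overnight at 4 °C with anti-Bcl-2, anti-BAX or anti-cleaved caspase-3, then 2 h at room temperature with anti-mouse/rabbit IgG. ECL detection, GAPDH as loading control; quantified from more than three separate experiments.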

HepG2 [13] = assay: Induction of apoptosis in human HepG2 cells assessed as decrease in Bcl-2 expression incubated for 24 hrs by Western blot analysis; format: functional, cell-based; settings: dose 1-4 µM; summary of the method: as §3
RAW264.7 [14] = assay: Inhibition of NF-kappaB in mouse RAW264.7 cells assessed as reduction in LPS-induced Akt phosphorylation at 1 to 4 uM incubated for 1 hr followed by LPS stimulation and measured after 30 mins by Western blot analysis; format: cell-based; settings: dose 1-4 µM
Summary of the method: (§4)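 RAW264.7 incubated 1 h with compound (1.0, 2.0, 4.0 µM), then LPS 1.0 µg/mL for 30 min before extraction. Lysates blotted to nitrocellulose and probed overnight at 4 °C for total and phospho forms of p65, IκBα, Akt, ERK1/2, JNK and p38; secondary antibody 2 h at room temperature. ECL detection, normalized to GAPDH, mean ± SD of triplicate tests.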

RAW264.7 [15] = assay: Inhibition of NF-kappaB in mouse RAW264.7 cells assessed as reduction in LPS-induced p38 phosphorylation at 1 to 4 uM incubated for 1 hr followed by LPS stimulation and measured after 30 mins by Western blot analysis; format: cell-based; settings: dose 1-4 µM; summary of the method: as §4
HepG2 [16] = assay: Inhibition of NF-kappaB in human HepG2 cells assessed as reduction in TNFalpha-induced p65 nuclear translocation at 4 uM pretreated with TNFalpha for 15 mins followed by compound addition and measured after 2 hrs by DAPI staining based fluorescence microscopy; settings: time 135.0 min

## Cl.NC1=NC(c2cccc(F)c2)C2=C(N1)/C(=C/c1cccc(F)c1)CN(S(=O)(=O)c1ccc(C(F)(F)F)cc1)C2 (configuration not stated)
SMMC-7721 [1]
  IC50: 2.4 µM
L02
  IC50: 35.2 µM
RAW264.7 [2]
  Activity: Non-Toxic
HepG2 [3]
  viability at 4 µM: 30.6%
HepG2 [4]
  Activity: 18.5%
HepG2 [5]
  Activity: 1.2%
SMMC-7721 [6]
  viability at 1 µM: 80.8%
SMMC-7721 [7]
  Activity: 3.2%
SMMC-7721 [8]
  Activity: 0.7%
SMMC-7721 [9]
  Activity: 9.2%
SMMC-7721 [10]
  Activity: 12.9%
SMMC-7721 [11]
  Activity: Dose-dependent effect
HepG2 [12]
  Activity: Dose-dependent effect
HepG2 [13]
  Activity: Dose-dependent effect
RAW264.7 [14]
  inhibition: Active
RAW264.7 [15]
  inhibition: Active
HepG2 [16]
  inhibition: Active
